Activity calls are given as the source filed them. The calls are words filed in the database; no cut-off is given here.
Experiments:
[1] = biological target: T1, 1-phosphatidylinositol 3-phosphate 5-kinase (Homo sapiens, UniProt Q9Y2I7); experiment: Inhibition of PIKFYVE in human MDA-MB-231 cells assessed as vacuole formation at 4 uM measured after 3 days by bright field microscopy; format: cell-based; conditions: time 3.0 day
Procedure, shortened: (§1)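 MDA-MB-231 cells (DMEM, 10% FBS) seeded, next day treated with inhibitor or DMSO; after 3 days imaged by bright-field microscopy at 20× for vacuoles.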

[2] = biological target: T1, 1-phosphatidylinositol 3-phosphate 5-kinase; experiment: Inhibition of Nano-Luc fused PIKFYVE (unknown origin) expressed in HEK293T cells pretreated for 3 hrs followed by K8-tarcer addition and measured after 1 hr by NanoBRET assay; format: cell-based
Homo sapiens [3] = organism: Homo sapiens; experiment: Selectivity ratio of IC50 for His-tagged human recombinant JNK1 expressed in insect cells to His-tagged human recombinant JNK2 expressed in baculovirus expression system
Procedure, shortened: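 Z′-Lyte kinase assays of JNK1 and JNK2 with 100 μM ATP and 1 h compound incubation. Fixed time point IC50 was determined in duplicate. The selectivity ratio is JNK1 IC50 over JNK2 IC50.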

[4] = Antiproliferative activity against human HAP1 cells assessed as inhibition of cell growth incubated for 3 days by CellTiter-Glo luminescent assay; format: functional, cell-based; conditions: HAP1, 72 h
[5] = biological target: Epidermal growth factor receptor (Homo sapiens) (UniProt P00533); experiment: Inhibition of EGFR (unknown origin)
[6] = biological target: T2, Mitogen-activated protein kinase 9 (Homo sapiens, UniProt P45984); experiment: Inhibition of His-tagged human recombinant JNK2 expressed in baculovirus expression system incubated for 1 hr in presence of ATP by Z'-Lyte assay
Target sequence in this assay (P45984 whole entry): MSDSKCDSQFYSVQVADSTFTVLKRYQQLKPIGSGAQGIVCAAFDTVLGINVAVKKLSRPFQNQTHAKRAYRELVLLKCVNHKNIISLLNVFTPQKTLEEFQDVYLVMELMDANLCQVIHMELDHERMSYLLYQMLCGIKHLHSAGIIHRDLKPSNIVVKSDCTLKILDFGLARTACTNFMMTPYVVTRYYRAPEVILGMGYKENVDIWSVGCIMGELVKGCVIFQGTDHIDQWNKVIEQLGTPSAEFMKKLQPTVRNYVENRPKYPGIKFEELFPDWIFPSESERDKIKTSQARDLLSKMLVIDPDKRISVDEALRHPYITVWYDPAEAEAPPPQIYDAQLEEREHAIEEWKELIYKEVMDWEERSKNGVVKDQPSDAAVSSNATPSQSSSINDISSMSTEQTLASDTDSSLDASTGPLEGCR

Homo sapiens [7] = organism: Homo sapiens; experiment: Inhibition of CK1 (unknown origin)
[8] = biological target: T3, Aurora kinase A (Homo sapiens) (UniProt O14965); experiment: Inhibition of Aurora A kinase (unknown origin)
T3 sequence (whole entry): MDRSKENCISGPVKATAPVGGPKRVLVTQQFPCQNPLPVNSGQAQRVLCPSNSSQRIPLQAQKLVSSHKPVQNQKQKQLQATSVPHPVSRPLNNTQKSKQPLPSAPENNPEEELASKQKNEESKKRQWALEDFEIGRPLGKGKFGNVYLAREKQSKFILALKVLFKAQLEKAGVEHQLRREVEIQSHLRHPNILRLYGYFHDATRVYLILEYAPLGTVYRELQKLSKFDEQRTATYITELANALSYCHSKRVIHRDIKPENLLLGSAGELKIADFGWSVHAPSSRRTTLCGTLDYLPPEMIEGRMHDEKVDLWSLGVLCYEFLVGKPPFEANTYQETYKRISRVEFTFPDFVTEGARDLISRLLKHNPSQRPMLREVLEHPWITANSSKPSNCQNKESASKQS

[9] = biological target: T4, Mitogen-activated protein kinase 8 (Homo sapiens, UniProt P45983); experiment: Inhibition of His-tagged human recombinant JNK1 expressed in insect cells incubated for 1 hr in presence of ATP by Z'-Lyte assay; design: species or system Insect cell
T4 sequence (P45983 whole entry, the tested form may be a part): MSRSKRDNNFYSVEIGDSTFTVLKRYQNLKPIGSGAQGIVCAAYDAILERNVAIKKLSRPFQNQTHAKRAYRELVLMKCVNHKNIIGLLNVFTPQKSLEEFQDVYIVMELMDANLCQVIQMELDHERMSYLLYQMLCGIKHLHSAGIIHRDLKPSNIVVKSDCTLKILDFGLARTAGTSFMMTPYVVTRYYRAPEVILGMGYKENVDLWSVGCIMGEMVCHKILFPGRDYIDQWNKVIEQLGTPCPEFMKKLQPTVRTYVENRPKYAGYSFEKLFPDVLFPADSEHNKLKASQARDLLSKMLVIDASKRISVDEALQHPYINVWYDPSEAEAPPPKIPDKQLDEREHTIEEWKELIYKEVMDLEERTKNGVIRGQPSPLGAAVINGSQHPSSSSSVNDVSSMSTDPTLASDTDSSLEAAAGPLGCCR

[10] = biological target: Epithelial discoidin domain-containing receptor 1 (Homo sapiens) (UniProt Q08345); experiment: Inhibition of DDR1 (unknown origin)
[11] = biological target: CDK7/Cyclin H/MNAT1 (Homo sapiens) (UniProt P51946+P50613+P51948); experiment: Inhibition of CDK7/Cyclin H/MAT1 (unknown origin); format: protein-complex assay
[12] = biological target: Aurora kinase B (Homo sapiens) (UniProt Q96GD4); experiment: Inhibition of Aurora B kinase (unknown origin)
Aurora kinase B (Homo sapiens), sequence (Q96GD4 whole entry): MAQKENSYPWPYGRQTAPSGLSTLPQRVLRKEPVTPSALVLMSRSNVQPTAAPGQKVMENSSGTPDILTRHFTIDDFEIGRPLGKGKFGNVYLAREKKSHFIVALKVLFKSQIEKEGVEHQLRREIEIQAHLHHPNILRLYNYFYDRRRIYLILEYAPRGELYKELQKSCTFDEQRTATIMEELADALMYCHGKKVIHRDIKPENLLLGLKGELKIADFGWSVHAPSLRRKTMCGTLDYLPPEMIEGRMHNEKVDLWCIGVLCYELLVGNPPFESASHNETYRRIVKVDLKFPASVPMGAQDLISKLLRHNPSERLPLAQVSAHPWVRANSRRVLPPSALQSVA

HAP1 = experiment: Antiproliferative activity against human HAP1 cells assessed as inhibition of cell growth incubated for 3 days in presence of VX745 by CellTiter-Glo luminescent assay; format: functional, cell-based; conditions: time 3.0 day
MM1.S [13] = experiment: Antiproliferative activity against human MM1.S cells assessed as inhibition of cell growth rate measured after 72 hrs by CellTiter-Glo luminescent assay; format: functional
[14] = biological target: T5, Mitogen-activated protein kinase 14 (Homo sapiens, UniProt Q16539); experiment: Inhibition of wild type full length human p38 alpha (M1 to S360 residues) expressed in bacterial expression system at 1 uM by KinomeScan analysis
T5 sequence (Q16539 whole entry, the tested form may be a part): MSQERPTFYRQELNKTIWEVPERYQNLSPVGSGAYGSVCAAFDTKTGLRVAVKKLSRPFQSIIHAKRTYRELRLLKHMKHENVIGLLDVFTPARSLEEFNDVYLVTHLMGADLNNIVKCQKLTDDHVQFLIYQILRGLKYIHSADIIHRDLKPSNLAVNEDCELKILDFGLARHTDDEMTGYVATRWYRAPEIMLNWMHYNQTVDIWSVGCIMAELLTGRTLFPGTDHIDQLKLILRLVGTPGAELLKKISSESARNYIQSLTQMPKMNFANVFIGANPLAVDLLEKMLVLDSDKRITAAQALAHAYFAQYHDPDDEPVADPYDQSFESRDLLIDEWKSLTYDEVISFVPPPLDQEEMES
Procedure, shortened: (§2)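 KINOMEscan (ScanMAX) binding panel of >400 kinases, compound tested at 1 μM; reported as percent inhibition/score.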

[15] = biological target: T2, Mitogen-activated protein kinase 9; experiment: Inhibition of wild type full length human JNK2 (M1 to Q382 residues) expressed in mammalian expression system at 1 uM by KinomeScan analysis; procedure, shortened: as §2
Target sequence in this assay (P45984 whole entry, looked up): as the sequence (P45984 whole entry) above

[16] = biological target: T4, Mitogen-activated protein kinase 8; experiment: Inhibition of wild type full length human JNK1 expressed in mammalian expression system at 1 uM by KinomeScan analysis; procedure, shortened: as §2
[17] = biological target: T5, Mitogen-activated protein kinase 14; experiment: Inhibition of p38alpha in human SUM159 cells at 1 uM by KiNativ Profiling analysis; format: cell-based; conditions: SUM159PT
Procedure, shortened: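 SUM159 cells treated with 1 μM compound, then washed with PBS and frozen. Lysates were chased with a nonspecific ATP or ADP-biotin probe that labels the conserved catalytic lysine.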

[18] = biological target: Mitogen-activated protein kinase 10 (Homo sapiens) (UniProt P53779); experiment: Inhibition of human full length recombinant JNK3 at 1 uM by KinomeScan analysis; procedure, shortened: as §2
Mitogen-activated protein kinase 10 (Homo sapiens), sequence (P53779 whole entry): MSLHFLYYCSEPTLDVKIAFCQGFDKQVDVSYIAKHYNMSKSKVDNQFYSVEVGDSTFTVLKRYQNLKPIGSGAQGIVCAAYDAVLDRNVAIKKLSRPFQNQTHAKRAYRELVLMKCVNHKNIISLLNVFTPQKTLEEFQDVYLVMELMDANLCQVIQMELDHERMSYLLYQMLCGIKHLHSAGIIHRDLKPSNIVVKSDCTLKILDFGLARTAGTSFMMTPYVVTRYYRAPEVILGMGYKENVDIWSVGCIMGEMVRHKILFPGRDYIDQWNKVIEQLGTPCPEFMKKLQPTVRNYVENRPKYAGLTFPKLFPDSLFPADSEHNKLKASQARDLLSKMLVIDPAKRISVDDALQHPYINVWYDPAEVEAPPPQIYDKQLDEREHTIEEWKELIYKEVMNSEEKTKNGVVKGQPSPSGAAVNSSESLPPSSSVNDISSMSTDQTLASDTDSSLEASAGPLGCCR

SUM159PT = experiment: Inhibition of CK1gamma in human SUM159 cells at 1 uM by KiNativ Profiling analysis; format: cell-based
Procedure, shortened: (§3)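 SUM159 cells treated with 1 μM compound, collected, PBS-washed and frozen; lysates probed with ATP/ADP-biotin acyl probe labelling catalytic lysine (KiNativ); protection from labelling measured.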

[19] = biological target: T1, 1-phosphatidylinositol 3-phosphate 5-kinase; experiment: Inhibition of PIKFYVE in human MDA-MB-231 cells assessed as vacuole formation at 1 uM measured after 3 days by bright field microscopy; format: cell-based; conditions: time 3.0 day; procedure, shortened: as §1
[20] = biological target: T2, Mitogen-activated protein kinase 9; experiment: Inhibition of JNK2 in human SUM159 cells at 1 uM by KiNativ Profiling analysis; format: cell-based; conditions: SUM159PT; procedure, shortened: as §3
Target sequence in this assay (P45984 whole entry, looked up): as the sequence (P45984 whole entry) above

[21] = biological target: T1, 1-phosphatidylinositol 3-phosphate 5-kinase; experiment: Inhibition of PIKFYVE in human SUM159 cells at 1 uM by KiNativ Profiling analysis; format: cell-based; conditions: SUM159PT; procedure, shortened: as §3
[22] = biological target: T2, Mitogen-activated protein kinase 9; experiment: Covalent binding affinity to JNK2 (unknown origin) assessed as Cys116 labelling at protein:compound concentration ratio of 1:5 incubated for 1 hr by capillary electrophoresis MS/MS analysis
Procedure, shortened: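 Purified JNK2 (5 μg) incubated 1 h at room temperature with 5-fold molar excess compound; intact mass by LC/MS, then trypsin digest and capillary electrophoresis-MS/MS database search for modified residue.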
Target sequence in this assay (P45984 whole entry, looked up): as the sequence (P45984 whole entry) above

[23] = biological target: T1, 1-phosphatidylinositol 3-phosphate 5-kinase; experiment: Inhibition of wild type partial length human PIKFYVE (F1512 to C2098 residues) expressed in mammalian expression system at 1 uM by KinomeScan analysis; procedure, shortened: as §2
[24] = biological target: T1, 1-phosphatidylinositol 3-phosphate 5-kinase; experiment: Binding affinity to wild type partial length human PIKFYVE (F1512 to C2098 residues) expressed in mammalian expression system by KdELECT kinase assay
Homo sapiens [25] = organism: Homo sapiens; experiment: Inhibition of CK1gamma (unknown origin) at 1 uM by KinomeScan analysis
Procedure, shortened: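 KINOMEscan ScanMAX panel screened at 1 μM compound.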

MM1.S [26] = experiment: Induction of apoptosis in human MM1.S cells assessed as increase in caspase-3 cleavage at 0.5 to 2.5 uM incubated for 24 hrs by immunoblot analysis; format: functional, cell-based; conditions: dose 0.5-2.5 µM
ANBL-6 [27] = experiment: Antiproliferative activity against Bortezomib-resistant human ANBL-6 cells assessed as inhibition of cell growth incubated for 72 hrs by CellTiter-Glo luminescent assay; format: functional, cell-based
[28] = biological target: T2, Mitogen-activated protein kinase 9; experiment: Covalent binding affinity to JNK2 in human MM1.S cells incubated for 6 hrs by biotin-JNK-IN-7 probe based pull-down competition based analysis; format: cell-based
Procedure, shortened: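 MM.1S cells exposed to compound or DMSO 6 h; lysed in HEPES pH 7.4/NP-40 buffer; lysates incubated with 1 μM biotin-JNK-IN-7 overnight at 4 °C then 2 h room temperature; streptavidin pull-down 2–3 h at 4 °C; bound JNK1/JNK2 detected by western blot.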
Target sequence in this assay (P45984 whole entry, looked up): as the sequence (P45984 whole entry) above

ANBL-6 [29] = experiment: Antiproliferative activity against wild type human ANBL-6 cells assessed as inhibition of cell growth incubated for 72 hrs by CellTiter-Glo luminescent assay; format: functional, cell-based
MM1.S [30] = experiment: Induction of apoptosis in human MM1.S cells assessed as increase in PARP cleavage at 0.5 to 2.5 uM incubated for 24 hrs by immunoblot analysis; format: functional, cell-based; conditions: dose 0.5-2.5 µM
[31] = biological target: T2, Mitogen-activated protein kinase 9; experiment: Binding affinity to wild type N-terminal GST-tagged human recombinant JNK2 (1 to 364 residues) expressed in Escherichia coli in presence of ATP measured every 0.5 mins for 120 mins by fluorescence based analysis
Target sequence in this assay (P45984 whole entry, looked up): as the sequence (P45984 whole entry) above

MM1.S [32] = experiment: Induction of apoptosis in human MM1.S cells at 250 nM by AnnexinV/PI staining based flow cytometry; format: functional, cell-based

T1 sequence (Q9Y2I7 whole entry): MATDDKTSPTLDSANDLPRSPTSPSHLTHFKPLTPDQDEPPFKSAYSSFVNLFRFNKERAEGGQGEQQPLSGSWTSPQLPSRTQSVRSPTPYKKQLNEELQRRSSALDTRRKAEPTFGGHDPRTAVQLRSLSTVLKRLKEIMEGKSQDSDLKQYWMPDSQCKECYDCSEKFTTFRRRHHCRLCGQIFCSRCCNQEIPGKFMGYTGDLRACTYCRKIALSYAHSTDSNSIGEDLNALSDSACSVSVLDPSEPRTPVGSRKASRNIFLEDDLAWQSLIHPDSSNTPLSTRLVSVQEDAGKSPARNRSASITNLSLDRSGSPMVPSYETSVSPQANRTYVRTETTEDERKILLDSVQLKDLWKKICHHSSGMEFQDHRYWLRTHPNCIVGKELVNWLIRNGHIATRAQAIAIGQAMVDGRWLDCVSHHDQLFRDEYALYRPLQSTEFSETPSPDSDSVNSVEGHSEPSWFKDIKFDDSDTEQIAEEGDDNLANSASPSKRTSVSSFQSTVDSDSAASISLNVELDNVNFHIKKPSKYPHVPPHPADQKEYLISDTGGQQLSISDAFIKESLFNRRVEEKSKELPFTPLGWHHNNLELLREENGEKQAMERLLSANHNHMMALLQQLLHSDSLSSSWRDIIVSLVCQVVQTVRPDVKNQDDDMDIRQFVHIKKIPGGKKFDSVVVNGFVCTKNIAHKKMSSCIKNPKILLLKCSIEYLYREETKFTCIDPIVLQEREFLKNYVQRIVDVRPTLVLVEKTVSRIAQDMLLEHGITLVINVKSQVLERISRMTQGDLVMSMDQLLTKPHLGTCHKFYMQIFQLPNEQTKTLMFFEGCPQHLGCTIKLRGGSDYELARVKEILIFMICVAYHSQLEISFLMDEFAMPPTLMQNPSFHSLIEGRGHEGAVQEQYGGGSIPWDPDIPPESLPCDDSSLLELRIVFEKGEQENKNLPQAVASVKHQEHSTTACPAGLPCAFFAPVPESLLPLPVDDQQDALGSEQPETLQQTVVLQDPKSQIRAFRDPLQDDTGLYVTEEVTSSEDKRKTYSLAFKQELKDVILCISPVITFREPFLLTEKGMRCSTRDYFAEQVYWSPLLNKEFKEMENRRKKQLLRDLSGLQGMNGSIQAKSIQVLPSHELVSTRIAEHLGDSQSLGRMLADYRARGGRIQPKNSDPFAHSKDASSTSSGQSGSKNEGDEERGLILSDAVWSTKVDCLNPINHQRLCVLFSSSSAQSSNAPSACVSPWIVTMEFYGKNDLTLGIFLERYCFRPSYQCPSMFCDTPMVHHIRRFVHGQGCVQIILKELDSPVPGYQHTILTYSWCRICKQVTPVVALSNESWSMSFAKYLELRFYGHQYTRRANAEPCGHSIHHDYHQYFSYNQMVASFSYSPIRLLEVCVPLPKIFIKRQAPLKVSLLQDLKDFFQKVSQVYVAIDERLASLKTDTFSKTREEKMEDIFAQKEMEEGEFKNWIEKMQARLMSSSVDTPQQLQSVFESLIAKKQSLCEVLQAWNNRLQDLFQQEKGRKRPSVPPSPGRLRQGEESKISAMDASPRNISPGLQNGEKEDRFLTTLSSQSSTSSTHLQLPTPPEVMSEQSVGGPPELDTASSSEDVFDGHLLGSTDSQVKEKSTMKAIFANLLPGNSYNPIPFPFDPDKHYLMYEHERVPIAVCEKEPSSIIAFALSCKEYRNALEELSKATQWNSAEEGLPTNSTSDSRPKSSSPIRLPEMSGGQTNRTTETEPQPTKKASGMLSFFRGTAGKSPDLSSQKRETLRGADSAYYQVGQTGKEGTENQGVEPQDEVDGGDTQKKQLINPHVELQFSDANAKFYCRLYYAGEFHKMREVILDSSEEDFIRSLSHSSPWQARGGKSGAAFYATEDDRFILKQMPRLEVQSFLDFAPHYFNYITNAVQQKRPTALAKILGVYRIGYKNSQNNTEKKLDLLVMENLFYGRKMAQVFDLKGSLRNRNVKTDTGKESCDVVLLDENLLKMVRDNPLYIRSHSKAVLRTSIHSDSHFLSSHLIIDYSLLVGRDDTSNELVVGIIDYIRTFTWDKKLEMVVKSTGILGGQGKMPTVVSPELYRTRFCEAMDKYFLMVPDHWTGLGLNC

| SMILES | Ratio IC50 (Homo sapiens [3]) | IC50 [6] [nM] | IC50 [9] [nM] | also measured |
| --- | --- | --- | --- | --- |
| CN(C)CCCC(=O)Nc1ccc(C(=O)N2CC[C@H](Nc3nccc(-c4c(-c5ccccc5)nn5ccccc45)n3)C2)cc1 | – | – | – | inhibition [1]: inactive; IC50 [2]: > 3000 nM |
| Cc1cccn2nc(-c3ccccc3)c(-c3ccnc(N[C@H]4CCN(C(=O)c5ccc(NC(=O)/C=C/CN(C)C)cc5)C4)n3)c12 | 8 | – | – | – |
| O=c1ncn2nc(Sc3ccc(F)cc3F)ccc2c1-c1c(Cl)cccc1Cl [NEFLAMAPIMOD] | – | – | – | IC50 [4]: 10000 nM |
| CN(C)C/C=C/C(=O)Nc1ccc(C(=O)Nc2cccc(Nc3nccc(-c4c(-c5ccccc5)nn5ccccc45)n3)c2)cc1 | – | 8.3 | 724 | inhibition [5]: Active; inhibition (Homo sapiens [7]): Active; inhibition [8]: Active; inhibition [10]: Active; inhibition [11]: Active; inhibition [12]: Active |
| O[C@H]1CC[C@H](Nc2ncc3nc(Nc4c(F)cc(F)cc4F)n([C@H]4CCOC4)c3n2)CC1 [TANZISERTIB] | – | – | – | IC50 [4]: > 30000 nM; Activity (HAP1): inactive; Activity (MM1.S [13]): inactive |
| CN(C)C/C=C/C(=O)Nc1ccc(C(=O)N2CCC[C@H](Nc3nccc(-c4c(-c5ccccc5)nn5ccccc45)n3)C2)cc1 | 10 | 5 | 53 | – |
| CN(C)C/C=C/C(=O)Nc1ccc(C(=O)N2CC[C@H](Nc3nccc(-c4c(-c5ccc(Cl)cc5)nn5ccccc45)n3)C2)cc1 | 9 | 7 | 62 | – |
| CN(C)C/C=C/C(=O)Nc1ccc(C(=O)N2CCCC[C@H](Nc3nccc(-c4c(-c5ccccc5)nn5ccccc45)n3)C2)cc1 | 9 | 28 | 256 | – |
| CN(C)C/C=C/C(=O)Nc1ccc(C(=O)N2CCC[C@@H](Nc3nccc(-c4c(-c5ccccc5)nn5ccccc45)n3)C2)cc1 | 28 | 17 | 470 | – |
| CN(C)C/C=C/C(=O)Nc1ccc(C(=O)N2CC[C@H](Nc3nccc(-c4c(-c5ccccc5)nn5ccccc45)n3)C2)cc1 | 33 | 5 | 166 | inhibition [14]: Active; inhibition [15]: Active; inhibition [16]: Active; inhibition [17]: Active; inhibition [18]: Active; inhibition (SUM159PT): Active; inhibition [19]: Active; inhibition [20]: Active; inhibition [21]: Active; Activity [22]: 100%; inhibition [23]: Active; IC50 [2]: 292 nM; Kd [24]: 270 nM; inhibition (Homo sapiens [25]): Active |
| CN(C)C/C=C/C(=O)Nc1ccc(C(=O)N2CCCC[C@@H](Nc3nccc(-c4c(-c5ccccc5)nn5ccccc45)n3)C2)cc1 | 23 | 17 | 387 | – |
| CN(C)C/C=C/C(=O)Nc1ccc(C(=O)N2CC[C@H](Nc3nccc(-c4c(-c5cccc(Cl)c5)nn5ccccc45)n3)C2)cc1 | 19 | 4 | 74 | – |
| CN(C)C/C=C/C(=O)Nc1ccc(C(=O)N2CC[C@H](Nc3ncc(Cl)c(-c4c(-c5ccccc5)nn5ccccc45)n3)C2)cc1 | 6 | 483 | 3050 | – |
| CN(C)C/C=C/C(=O)Nc1ccc(C(=O)NC2CCCC(Nc3nccc(-c4c(-c5ccccc5)nn5ccccc45)n3)C2)cc1 (configuration not stated) | 11 | 44 | 475 | – |
| CN(C)C/C=C/C(=O)Nc1ccc(C(=O)N2CC[C@@H](Nc3nccc(-c4c(-c5ccccc5)nn5ccccc45)n3)C2)cc1 | 5 | 2 | 10 | – |
| Cc1cc(NC(=O)c2cccc(NC(=O)/C=C/CN(C)C)c2)ccc1Nc1nccc(-c2cccnc2)n1 | – | – | – | Activity (MM1.S [26]): inactive; Activity (ANBL-6 [27]): inactive; Activity [28]: Active; Activity (ANBL-6 [29]): inactive; Activity (MM1.S [30]): inactive; Activity [31]: Active; Activity (MM1.S [32]): inactive |
| Cc1ccc2c(-c3ccnc(N[C@H]4CCN(C(=O)c5ccc(NC(=O)/C=C/CN(C)C)cc5)C4)n3)c(-c3ccccc3)nn2c1 | 18 | 1 | 18 | – |
| CN(C)C/C=C/C(=O)Nc1ccc(C(=O)N2CC[C@H](Nc3nccc(-c4c(-c5ccc(F)cc5)nn5ccccc45)n3)C2)cc1 | 17 | 4 | 67 | – |

Source: ChEMBL document CHEMBL5316351, “Development of a Covalent Inhibitor of c-Jun N-Terminal Protein Kinase (JNK) 2/3 with Selectivity over JNK1” (J Med Chem, 2023)
